This passage reports Drug uptake, viability and Activity results from ChEMBL document CHEMBL6103596, “Design, Synthesis, and Biological Evaluation of BODIPY-Caged Resiquimod as a Dual-Acting Phototherapeutic” (J Med Chem, 2025).

Active and inactive are the calls of the source. The rule behind the calls is not given here.

Series [1] can be described thus: Drug uptake in human AD293 cells assessed as increase in red fluorescence at 10 uM measured after 40 mins by fluorescence imaging based analysis. It counts as ADME, cell-based. The following applies: ad293, 40 min.
Series [2] can be described thus: Dark toxicity in human HeLa cells assessed as cell viability at 10 uM under dark condition and measured after 72 hrs by CCK-8 method relative to control. It counts as cell-based. The following applies: read-out: Activity. In a few lines:
(§1)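 A549, HaCaT and HeLa cells seeded at 2 × 10^3 cells/well in phenol red-free DMEM with 10% FBS. After 24 h, medium replaced with 1% DMSO containing 10 μM compound. After 90 min, one plate kept dark and one exposed to 530 or 650 nm LED (30 mW) for 15 min. Plates incubated 72 h, then CCK-8 read at 450 nm. Viability taken relative to dark control. Triplicates (HaCaT six).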

Series [3] is described as follows: Photorelease activity of the compound in aqueous solution at 30 uM under 647 nm 400mW LED light by 1H NMR spectroscopy analysis. The following applies: buffer, time 10-40 min. It counts as ADME.
Series [4] is described as follows: Thermal stability of compound in DMSO-d6 at 37.5 degree C measured after 1 day by 1H NMR spectroscopy analysis relative to control. It counts as physicochemical. The following applies: 24 h. A digest of the protocol:
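Compound in DMSO-d6 followed by 1H NMR. Degradation taken from the intensity of three signals (one resiquimod, one BODIPY, and the linkage NH), each relative to the DMSO-d6 internal standard, and the three averaged.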

Series [5] in a line: Induction of superoxide anion radical assessed as DMPO-O2 radical adduct formation under dark condition measured after 10 mins by ESR spectra analysis. It counts as functional. A digest of the protocol:
(§2)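 ESR spectra recorded with DMPO as spin trap to detect superoxide and/or hydroxyl radical adducts, before and after 10 min irradiation of compound.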

Series [6] in a line: Dark toxicity in human A549 cells assessed as cell viability at 10 uM under dark condition and measured after 72 hrs by CCK-8 method relative to control. The format is cell-based. The following applies: read-out: Activity. A digest of the protocol:
as §1

Series [7] in a line: Phototoxicity in human HaCaT cells assessed as cell viability at 10 uM under 530 ot 650nm 30 mW LED light irradiation and measured after 72 hrs by CCK-8 method relative to control. It counts as functional. The following applies: light or radiation study, read-out: Activity. A digest of the protocol: as §1
Series [8] is described as follows: Photosensitizing ability of the compound assessed as singlet oxygen quantum yield under 600nm monochromatic light irradiation by DPBF based assay relative to control. It counts as functional. A digest of the protocol: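 Singlet oxygen generation followed by the decrease in DPBF absorbance under irradiation. DPBF (20–25 μm) used at 5–10-fold excess over compound (2.5–5 μm).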

Series [9] concerns the target T1, Toll-like receptor 7 (Homo sapiens) (UniProt Q9NYK1).
T1 sequence (whole entry): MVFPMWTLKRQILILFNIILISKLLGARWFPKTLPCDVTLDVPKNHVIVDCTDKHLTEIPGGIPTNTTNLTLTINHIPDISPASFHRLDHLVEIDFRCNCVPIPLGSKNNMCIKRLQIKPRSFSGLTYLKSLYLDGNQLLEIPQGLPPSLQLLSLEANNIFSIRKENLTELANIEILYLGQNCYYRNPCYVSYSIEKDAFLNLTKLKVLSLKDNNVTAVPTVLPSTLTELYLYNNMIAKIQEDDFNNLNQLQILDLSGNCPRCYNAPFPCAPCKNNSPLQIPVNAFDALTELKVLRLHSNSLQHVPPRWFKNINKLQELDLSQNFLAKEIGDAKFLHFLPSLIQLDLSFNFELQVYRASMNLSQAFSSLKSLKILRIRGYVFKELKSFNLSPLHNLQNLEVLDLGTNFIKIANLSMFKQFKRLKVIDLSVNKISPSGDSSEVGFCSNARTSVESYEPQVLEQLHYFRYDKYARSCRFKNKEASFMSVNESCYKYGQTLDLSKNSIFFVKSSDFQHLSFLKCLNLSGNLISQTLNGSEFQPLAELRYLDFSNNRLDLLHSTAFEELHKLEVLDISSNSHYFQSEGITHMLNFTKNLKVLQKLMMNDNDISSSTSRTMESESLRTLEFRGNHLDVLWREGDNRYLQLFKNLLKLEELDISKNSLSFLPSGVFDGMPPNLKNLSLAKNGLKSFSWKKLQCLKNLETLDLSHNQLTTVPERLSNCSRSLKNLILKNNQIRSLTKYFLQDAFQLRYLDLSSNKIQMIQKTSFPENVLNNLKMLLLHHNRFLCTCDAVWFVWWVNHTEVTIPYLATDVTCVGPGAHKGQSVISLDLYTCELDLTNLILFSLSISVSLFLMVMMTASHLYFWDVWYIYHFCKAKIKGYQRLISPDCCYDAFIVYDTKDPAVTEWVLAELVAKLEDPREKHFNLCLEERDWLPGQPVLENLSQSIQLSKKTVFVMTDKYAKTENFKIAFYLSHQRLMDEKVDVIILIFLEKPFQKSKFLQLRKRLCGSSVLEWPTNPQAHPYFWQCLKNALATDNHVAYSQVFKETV
As to the kind of experiment: Activation of TLR7 in human AD293 cells assessed as IkappaB-alpha degradation at 10 uM preincubated with NAC followed by compound addition and measured after 30 mins by Western blot analysis. The format is cell-based. A digest of the protocol: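 Stable TLR7-expressing AD293 line made by TLR7 plasmid transfection and hygromycin B selection (250 μg/mL, 10 days). Cells pretreated with N-acetyl-cysteine, then given 10 μM compound, with or without 30 min 650 nm red-light irradiation. Lysates run on 10% SDS-PAGE and blotted to PVDF. Total IκB probed (1:1000) with GAPDH loading control, ECL detection. Means of three experiments.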

The nature of series [10]: Induction of hydroxyl radical assessed as DMPO-OH radical adduct formation under light irradiation measured after 10 mins by ESR spectra analysis. The format is functional. In a few lines:
as §2

Turning to `CCOCc1nc2c(NC(=O)OCC3=C4C(C)=CC(/C=C/c5ccc(OCCOCCOCCOC)cc5)=[N+]4[B-](C)(C)n4c(/C=C/c5ccc(OCCOCCOCCOC)cc5)cc(C)c43)nc3ccccc3c2n1CC(C)(C)O`, in series [1], the Drug uptake result was “Active”. Also, the viability at 72 h, 10 µM in series [2] is 4%; in [6], 2%. The results for the Activity entry in series [3], in [4] and in series [8] were “Time-dependent-effect”, 7% and 1.2%, respectively. Also, the result in series [5], in [9] and in [10] was inactive. Moreover, the viability at 10 µM in series [7] stood at 41%.
